Test results taken from publication PMC5974556 (ChemistryOpen, 2018).
≈ marks a conversion by molar mass, not a printed value. Marks after values point to notes of the source that are not given here.

Assays:
HepG2 cells [1] = test: Protein content; assay type: cell-based; conditions: Homo sapiens, HepG2, 72 h, read-out: HepG2 IC50 SRB
Method in brief: (§1)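 Seeded 2×10^4 cells per well for 24 h, then treated with or without test compound for three days, in triplicate. Fixed with 50% TCA for 1 h at 4 °C, washed and dried. Stained 30 min at 4 °C with 0.4% sulforhodamine B in 1% acetic acid, rinsed with 1% acetic acid. Dye redissolved in Tris buffer, absorbance read at 490 nm. Doxorubicin control; MTT and SRB data pooled, mean ± SD, n≥6.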

Caco‐2 cells [2] = test: Mitochondria activity; assay type: cell-based; conditions: Homo sapiens, Caco-2, 72 h, read-out: Caco‐2 IC50 MTT
Method in brief: (§2)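 Cells kept in DMEM+glutamax with 1% NEAA, 1% P/S and 10% FBS at 37 °C, 10% CO2. Seeded 2×10^4 per well for 24 h, then exposed 72 h to test compound at various concentrations in serum-free medium, in triplicate. MTT (5 mg/mL in PBS) added for 2 h, formazan dissolved in DMSO, read at 570 nm. IC50 from % survival; doxorubicin control; MTT and SRB data pooled, mean ± SD, n≥6.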

EA.hy926 cells [3] = test: Protein content; assay type: cell-based; conditions: Homo sapiens, EA.hy 926, 72 h, read-out: EA.hy926 IC50 SRB
Method in brief: as §1

Caco‐2 cells [4] = test: Protein content; assay type: cell-based; conditions: Homo sapiens, Caco-2, 72 h, read-out: Caco‐2 IC50 SRB
Method in brief: as §1

HT‐29 cells [5] = test: Intracellular ROS; assay type: cell-based; conditions: Homo sapiens; for activity at 1 µM: HT-29, read-out: Intracellular ROS, percentage compared to the untreated control cells (ROS/SRB), HT‐29, 1 μM; for activity at 10 µM: HT-29, read-out: Intracellular ROS, percentage compared to the untreated control cells (ROS/SRB), HT‐29, 10 μM
Method in brief: (§3)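 Cells grown in DMEM+glutamax with 1% NEAA, 1% P/S and 10% FBS at 37 °C, 10% CO2. Seeded at 2×10^4 cells/well for 24 h, then confluent cells were exposed to test compound at 1 or 10 µM in serum-free medium, with NAC as control. Cells were washed, loaded with DCFH-DA for 30 min, then kept 1 h in phenol red-free DMEM. Fluorescence read at ex 485/em 535 nm, normalised to same-well SRB protein (490 nm) and given as % of untreated cells. Mean ± SD, n≥3; two-tailed t-test with unequal variances.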

HepG2 cells [6] = test: Intracellular ROS; assay type: cell-based; conditions: Homo sapiens; for activity at 1 µM: HepG2, read-out: Intracellular ROS, percentage compared to the untreated control cells (ROS/SRB), HepG2, 1 μM; for activity at 10 µM: HepG2, read-out: Intracellular ROS, percentage compared to the untreated control cells (ROS/SRB), HepG2, 10 μM
Method in brief: as §3

EA.hy926 cells [7] = test: Mitochondria activity; assay type: cell-based; conditions: Homo sapiens, EA.hy 926, 72 h, read-out: EA.hy926 IC50 MTT
Method in brief: as §2

HT‐29 cells [8] = test: Mitochondria activity; assay type: cell-based; conditions: Homo sapiens, HT-29, 72 h, read-out: HT‐29 IC50 MTT
Method in brief: as §2

HT‐29 cells [9] = test: Protein content; assay type: cell-based; conditions: Homo sapiens, HT-29, 72 h, read-out: HT‐29 IC50 SRB
Method in brief: as §1

EA.hy926 cells [10] = test: Intracellular ROS; assay type: cell-based; conditions: Homo sapiens; for activity at 1 µM: EA.hy 926, read-out: Intracellular ROS, percentage compared to the untreated control cells (ROS/SRB), EA.hy926, 1 μM; for activity at 10 µM: EA.hy 926, read-out: Intracellular ROS, percentage compared to the untreated control cells (ROS/SRB), EA.hy926, 10 μM
Method in brief: as §3

[11] = Ferric reducing antioxidant power; conditions: chemical antioxidant capacity, n=3
Method in brief: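 FRAP reagent made from acetate buffer, TPTZ in ethanol and FeCl3·6H2O in dilute HCl, mixed 10:1:1, with TPTZ and iron solutions fresh daily. Sample mixed with reagent 1:9, absorbance read at 593 nm after 4 min. Values expressed as Trolox equivalents by linear regression on a Trolox standard curve; α-tocopherol positive control.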

[12] = Water solubility, shake flask method in 0.1 M phosphate buffer pH 6.8; assay type: physicochemical; conditions: 37 °C, pH 6.8, aqueous buffer, thermodynamic from solid
Method in brief: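 Excess solid added to 1 mL sodium phosphate buffer, pH 6.8. Two conditions: 90 min sonication at 37 °C, or 30 min sonication at 37 °C, 23 h shaking at 300 rpm, then 30 min sonication. Centrifuged 14000 rpm for 5 min, filtered (0.2 µm) at 37 °C and diluted in DMSO. Quantified by LC at maximum absorbance against standard curves; independent triplicates.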

Caco‐2 cells [13] = test: Intracellular ROS; assay type: cell-based, human; conditions: protein content normalization, mean±SD, n≥3
Method in brief: as §3

HepG2 cells [14] = test: Mitochondria activity; assay type: cell-based; conditions: Homo sapiens, HepG2, 72 h, read-out: HepG2 IC50 MTT
Method in brief: as §2

| Structure (SMILES) | IC50 (HepG2 cells [1]) | IC50 (Caco‐2 cells [2]) | IC50 (EA.hy926 cells [3]) | IC50 (Caco‐2 cells [4]) | activity at 1 µM (HT‐29 cells [5]) | activity at 10 µM (HT‐29 cells [5]) | activity at 1 µM (HepG2 cells [6]) | activity at 10 µM (HepG2 cells [6]) | IC50 (EA.hy926 cells [7]) | IC50 (HT‐29 cells [8]) | IC50 (HT‐29 cells [9]) | activity at 1 µM (EA.hy926 cells [10]) | activity at 10 µM (EA.hy926 cells [10]) | FRAP [11] | solubility at 90 min [12] | solubility at 24 h [12] | Intracellular ROS, percentage compared to the untreated control cells (ROS/SRB), Caco‐2, 1 μM (Caco‐2 cells [13]) | Intracellular ROS, percentage compared to the untreated control cells (ROS/SRB), Caco‐2, 10 μM (Caco‐2 cells [13]) | IC50 (HepG2 cells [14]) |
| --- | --- | --- | --- | --- | --- | --- | --- | --- | --- | --- | --- | --- | --- | --- | --- | --- | --- | --- | --- |
| COCCCNC(=C\C(=O)/C=C/c1cccnc1)/C=C/c1cccnc1 [5 d, (1E,4Z,6E)‐5‐(3‐Methoxypropylamino)‐1,7‐di(pyridin‐3‐yl)hepta‐1,4,6‐trien‐3‐one] | > 75 µM | 28.5 ± 3.5 µM | 72.7 ± 3.7 µM | 36 ± 0.1 µM | 102 ± 19.4% | 95.1 ± 14% | 92.3 ± 4.6% | 89.4 ± 3.1% | 70.6 ± 2.5 µM | 59.6 ± 7.7 µM | 51.5 ± 6.1 µM | 102 ± 5.8% | 98.3 ± 2% | 0.01 Trolox equiv per μM | 897.4 ± 1.1 µM (≈ 314 µg/mL) | 2310 ± 90 µM (≈ 808 µg/mL) | 101.5±9.2% | 110.6±5.3^[b] % | > 75 µM |
| CC(=O)N[C@@H](CS)C(=O)O [N‐acetyl‐L‐cysteine, reference compound] |  | > 75 µM |  | > 75 µM | 90.1 ± 12% | 87.7 ± 3.7% | 73.1 ± 2.7% | 70.5 ± 3.1% |  |  |  | 79.6 ± 11.1% | 79.6 ± 7.4% |  |  |  | 55.7±5.8^[c] % | 47.8±2.6^[c] % |  |
| O=C(/C=C(/C=C/c1cccnc1)NC1CCCCC1)/C=C/c1cccnc1 [5 b, (1E,4Z,6E)‐5‐Cyclohexylamino‐1,7‐di(pyridin‐3‐yl)hepta‐1,4,6‐trien‐3‐one] | > 75 µM | 65.6 ± 2.1 µM | 53 ± 1.9 µM | 60.8 ± 6 µM | 93.7 ± 13.2% | 90.6 ± 2.8% | 92.3 ± 7.8% | 98.8 ± 4.6% | 40.2 ± 1.4 µM | 36.4 ± 7.9 µM | 19.4 ± 0.9 µM | 89.1 ± 4.2% | 114 ± 9.5% | 0.00 Trolox equiv per μM | 11.3 ± 0.6 µM (≈ 4.06 µg/mL) | 12.2 ± 0.6 µM (≈ 4.39 µg/mL) | 101.3±0.9% | 117.7±5.6^[b] % | > 75 µM |
| Cc1c(C)c2c(c(C)c1O)CC[C@@](C)(CCC[C@H](C)CCC[C@H](C)CCCC(C)C)O2 [α‐tocopherol, reference compound] |  |  |  |  |  |  |  |  |  |  |  |  |  | 0.76 Trolox equiv per μM |  |  |  |  |  |
| O=C(/C=C(O)/C=C/c1c[nH]c2ccccc12)/C=C/c1c[nH]c2ccccc12 [compound 3, (1E,4Z,6E)‐5‐Hydroxy‐1,7‐di(1H‐indol‐3‐yl)hepta‐1,4,6‐trien‐3‐one] | 10.4 ± 1.5 µM | 3.3 ± 0.3 µM | 15.2 ± 5.9 µM | 2.1 ± 0.6 µM | 141 ± 21.3% | 125 ± 12% | 129 ± 8% | 382 ± 34% | 11.7 ± 4.6 µM | 11.5 ± 6.7 µM | 15.3 ± 6.6 µM | 111 ± 7.5% | 218 ± 20.3% | 0.27 Trolox equiv per μM | 19 ± 0.2 µM (≈ 6.73 µg/mL) | 11.1 ± 0.1 µM (≈ 3.93 µg/mL) | 95.7±7.3% | 110.3±6.5^[b] % | 10 ± 1.7 µM |
